Assay results: ChEMBL document CHEMBL3120102, “Structure-based design, synthesis and biological evaluation of novel anthra[1,2-d]imidazole-6,11-dione homologues as potential antitumor agents” (2013)

What was measured:
SK-MEL-2 = assay: Cytotoxicity against human SK-MEL-2 cells assessed as cell growth at 10 uM after 48 hrs by SRB assay; format: functional; conditions: SK-MEL-2, 48 h, read-out: Activity
Summary of the method: (§1)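 First stage of the NCI 60 human tumour cell line screen: a single dose is tested against every line. Cell growth is read as cellular protein by sulforhodamine B colorimetry after 48 h of drug exposure, with reference to a time-zero control and to untreated plates.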

RPMI-8226 = assay: Cytotoxicity against human RPMI8226 cells assessed as cell growth at 10 uM after 48 hrs by SRB assay; format: functional; conditions: RPMI-8226, 48 h, read-out: Activity; summary of the method: as §1
SR = assay: Cytotoxicity against human SR cells assessed as cell growth at 10 uM after 48 hrs by SRB assay; format: functional; conditions: read-out: Activity
Summary of the method: (§2)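 First stage of the NCI 60 human tumour cell line screen, with each compound tested at a single dose of 10. Cellular protein measured by sulforhodamine B colorimetry after 48 h drug exposure. Growth is calculated against a time-zero cell control and against plates not exposed to drug.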

M14 = assay: Cytotoxicity against human M14 cells assessed as cell growth at 10 uM after 48 hrs by SRB assay; format: functional; conditions: M14, 48 h, read-out: Activity
Summary of the method: (§3)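 NCI 60-cell-line screen, first stage: compound at a single dose of […] (unit as printed) for 48 h. Cellular protein was measured by sulforhodamine B colorimetry. Growth was determined using a time-zero cell control and plates not exposed to drug.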

HOP-62 = assay: Cytotoxicity against human HOP62 cells assessed as cell growth at 10 uM after 48 hrs by SRB assay; format: functional; conditions: HOP-62, 48 h, read-out: Activity; summary of the method: as §3
HL-60(TB) = assay: Cytotoxicity against human HL-60(TB) cells assessed as cell growth at 10 uM after 48 hrs by SRB assay; format: functional; conditions: HL-60, 48 h, read-out: Activity
Summary of the method: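 NCI 60-cell panel first-stage screen at a single dose in the HL-60(TB) leukemia line. Cellular protein was measured by sulforhodamine B colorimetry after 48 h of drug exposure. Growth was referenced to a time-zero cell control and to plates not exposed to drug.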

SK-MEL-5 = assay: Cytotoxicity against human SK-MEL-5 cells assessed as cell growth at 10 uM after 48 hrs by SRB assay; format: functional; conditions: SK-MEL-5, 48 h, read-out: Activity; summary of the method: as §1
SF-268 = assay: Cytotoxicity against human SF268 cells assessed as cell growth at 10 uM after 48 hrs by SRB assay; format: functional; conditions: SF-268, 48 h, read-out: Activity; summary of the method: as §1
ACHN = assay: Cytotoxicity against human ACHN cells assessed as cell growth at 10 uM after 48 hrs by SRB assay; format: functional; conditions: read-out: Activity
BT-549 = assay: Cytotoxicity against human BT549 cells assessed as cell growth at 10 uM after 48 hrs by SRB assay; format: functional; conditions: BT-549, 48 h, read-out: Activity; summary of the method: as §3
[1] = Cytotoxicity against human UO31 cells assessed as cell growth at 10 uM after 48 hrs by SRB assay; format: functional; conditions: UO-31, 48 h, read-out: Activity; summary of the method: as §2
DU-145 = assay: Cytotoxicity against human DU145 cells assessed as cell growth at 10 uM after 48 hrs by SRB assay; format: functional; conditions: DU-145, 48 h, read-out: Activity; summary of the method: as §3
HCT-116 = assay: Cytotoxicity against human HCT116 cells assessed as cell growth at 10 uM after 48 hrs by SRB assay; format: functional; conditions: HCT-116, 48 h, read-out: Activity
OVCAR-8 = assay: Cytotoxicity against human OVCAR8 cells assessed as cell growth at 10 uM after 48 hrs by SRB assay; format: functional; conditions: OVCAR-8, 48 h, read-out: Activity; summary of the method: as §1
SF-295 = assay: Cytotoxicity against human SF295 cells assessed as cell growth at 10 uM after 48 hrs by SRB assay; format: functional; conditions: SF-295, 48 h, read-out: Activity; summary of the method: as §1
[2] = biological target: Telomerase reverse transcriptase (Homo sapiens) (UniProt O14746); assay: Inhibition of human tert transcriptional activity assessed as SEAP activity at 100 uM after 24 hrs by SEAP reporter assay; design: scale not given: the % may be the effect or the level left
Summary of the method: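 Reporter assay for hTERT transcriptional activity using secreted alkaline phosphatase. About 2 × 10³ cells per well were grown for 24 h at 37 °C, then given fresh medium. Buffer was added to the medium: 2 M diethanolamine, 1 mM MgCl2 and 20 mM L-homoarginine. p-Nitrophenyl phosphate was added to 12 mM final. The rate of absorbance increase was read at 405 nm.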

IGROV-1 = assay: Cytotoxicity against human IGROV1 cells assessed as cell growth at 10 uM after 48 hrs by SRB assay; format: functional; conditions: IGROV-1, 48 h, read-out: Activity
KM12 = assay: Cytotoxicity against human KM12 cells assessed as cell growth at 10 uM after 48 hrs by SRB assay; format: functional; conditions: KM12, 48 h, read-out: Activity
SNB-75 = assay: Cytotoxicity against human SNB75 cells assessed as cell growth at 10 uM after 48 hrs by SRB assay; format: functional; conditions: SNB-75, 48 h, read-out: Activity; summary of the method: as §2
MOLT-4 = assay: Cytotoxicity against human MOLT4 cells assessed as cell growth at 10 uM after 48 hrs by SRB assay; format: functional; conditions: MOLT-4, 48 h, read-out: Activity; summary of the method: as §1
Malme-3M = assay: Cytotoxicity against human MALME-3M cells assessed as cell growth at 10 uM after 48 hrs by SRB assay; format: functional; conditions: read-out: Activity
UACC-62 = assay: Cytotoxicity against human UACC62 cells assessed as cell growth at 10 uM after 48 hrs by SRB assay; format: functional; conditions: UACC-62, 48 h, read-out: Activity; summary of the method: as §2
SNB-19 = assay: Cytotoxicity against human SNB19 cells assessed as cell growth at 10 uM after 48 hrs by SRB assay; format: functional; conditions: SNB-19, 48 h, read-out: Activity; summary of the method: as §2
[3] = Cytotoxicity against human H1299 cells assessed as cell viability at 1 uM after 48 hrs by MTT assay; format: functional; conditions: NCI-H1299, 48 h, read-out: Activity
Summary of the method: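 About 2×10³ H1299 cells per well were grown for 24 h at 37 °C in 5% CO2. Compound was dissolved in DMSO immediately before use, diluted in complete medium and left on cells for 48 h. MTT was then added for 4 h at 37 °C, followed by SDS/DMF lysis buffer for 16 h at 37 °C. Absorbance was read at 550 nm.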

NCI-H226 = assay: Cytotoxicity against human NCI-H226 cells assessed as cell growth at 10 uM after 48 hrs by SRB assay; format: functional; conditions: NCI-H226, 48 h, read-out: Activity; summary of the method: as §1
SW-620 = assay: Cytotoxicity against human SW620 cells assessed as cell growth at 10 uM after 48 hrs by SRB assay; format: functional; conditions: SW-620, 48 h, read-out: Activity; summary of the method: as §2
NCI-H23 = assay: Cytotoxicity against human NCI-H23 cells assessed as cell growth at 10 uM after 48 hrs by SRB assay; format: functional; conditions: NCI-H23, 48 h, read-out: Activity; summary of the method: as §1
MDA-MB-231 = assay: Cytotoxicity against human MDA-MB-231 cells assessed as cell growth at 10 uM after 48 hrs by SRB assay; format: functional; conditions: MDA-MB-231, 48 h, read-out: Activity; summary of the method: as §1
A549 = assay: Cytotoxicity against human A549 cells assessed as cell growth at 10 uM after 48 hrs by SRB assay; format: functional; conditions: A549, 48 h, read-out: Activity

Chain of Telomerase reverse transcriptase (Homo sapiens) (O14746 whole entry): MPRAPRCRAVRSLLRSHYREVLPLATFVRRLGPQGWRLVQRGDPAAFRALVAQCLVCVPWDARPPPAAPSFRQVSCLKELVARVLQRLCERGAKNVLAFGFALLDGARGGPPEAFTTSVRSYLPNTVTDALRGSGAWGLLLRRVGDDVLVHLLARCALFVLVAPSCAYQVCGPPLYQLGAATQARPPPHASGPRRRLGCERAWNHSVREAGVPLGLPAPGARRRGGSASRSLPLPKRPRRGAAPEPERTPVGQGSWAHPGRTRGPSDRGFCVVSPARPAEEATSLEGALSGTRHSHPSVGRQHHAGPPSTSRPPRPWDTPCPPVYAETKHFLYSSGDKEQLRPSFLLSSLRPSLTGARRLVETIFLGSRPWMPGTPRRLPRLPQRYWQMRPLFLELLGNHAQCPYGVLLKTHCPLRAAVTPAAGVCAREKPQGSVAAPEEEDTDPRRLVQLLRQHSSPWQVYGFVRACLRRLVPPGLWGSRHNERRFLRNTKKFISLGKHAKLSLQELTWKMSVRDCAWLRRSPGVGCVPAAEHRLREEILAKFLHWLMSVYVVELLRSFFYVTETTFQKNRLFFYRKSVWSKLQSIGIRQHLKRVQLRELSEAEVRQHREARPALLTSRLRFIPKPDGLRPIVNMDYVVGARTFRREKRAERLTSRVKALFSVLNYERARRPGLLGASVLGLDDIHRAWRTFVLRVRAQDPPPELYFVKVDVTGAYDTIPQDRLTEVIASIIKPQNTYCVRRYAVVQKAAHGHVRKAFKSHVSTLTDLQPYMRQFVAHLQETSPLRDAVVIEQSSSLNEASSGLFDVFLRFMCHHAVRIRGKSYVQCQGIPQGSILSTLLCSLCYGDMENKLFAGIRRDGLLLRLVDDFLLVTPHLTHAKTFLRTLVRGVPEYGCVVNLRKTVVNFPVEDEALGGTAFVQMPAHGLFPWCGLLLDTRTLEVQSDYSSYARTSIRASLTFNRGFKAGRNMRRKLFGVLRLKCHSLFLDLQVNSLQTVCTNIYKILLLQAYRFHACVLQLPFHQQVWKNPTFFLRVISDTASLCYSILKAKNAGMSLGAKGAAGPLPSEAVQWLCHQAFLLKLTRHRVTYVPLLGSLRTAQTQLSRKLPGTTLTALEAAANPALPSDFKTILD

SMILES | growth at 10 µM (SK-MEL-2) [%] | growth at 10 µM (RPMI-8226) [%] | growth at 10 µM (SR) [%] | growth at 10 µM (M14) [%] | growth at 10 µM (HOP-62) [%] | growth at 10 µM (HL-60(TB)) [%] | growth at 10 µM (SK-MEL-5) [%] | growth at 10 µM (SF-268) [%] | growth at 10 µM (ACHN) [%] | growth at 10 µM (BT-549) [%] | growth at 10 µM [1] [%] | growth at 10 µM (DU-145) [%] | growth at 10 µM (HCT-116) [%] | growth at 10 µM (OVCAR-8) [%] | growth at 10 µM (SF-295) [%] | Activity [2] [%] | growth at 10 µM (IGROV-1) [%] | growth at 10 µM (KM12) [%] | growth at 10 µM (SNB-75) [%] | growth at 10 µM (MOLT-4) [%] | also measured
O=C1c2ccccc2C(=O)c2c1ccc1[nH]c(=S)[nH]c21 | 134 | 101 | 125 | 101 | 96.7 | 97.6 | 86.7 | 90.3 | 96.2 | 114 | 97.8 | 99.3 | 96.3 | 140 | 118 | 31 | 138 | 102 | 101 | 109 | growth at 10 µM (Malme-3M): 87.5%; growth at 10 µM (UACC-62): 84.2%; growth at 10 µM (SNB-19): 91.3%; viability at 1 µM [3]: 101%; growth at 10 µM (NCI-H226): 83.7%; growth at 10 µM (SW-620): 97.6%; growth at 10 µM (NCI-H23): 113%; growth at 10 µM (MDA-MB-231): 108%; growth at 10 µM (A549): 118%
CN(C)CCCSc1nc2ccc3c(c2[nH]1)C(=O)c1ccccc1C3=O | 80 | -13.7 | 3.09 | 77.3 | 52 | 12.7 | 62.5 | 53.1 | 24.3 | 75.8 | 25.5 | 36.4 | 27.6 | 61.9 | 76 | 15 | 30.9 | 20.4 | 50.5 | -2.9 | growth at 10 µM (Malme-3M): 88.2%; growth at 10 µM (UACC-62): 75.4%; growth at 10 µM (SNB-19): 79.7%; viability at 1 µM [3]: 108%; growth at 10 µM (NCI-H226): 74.1%; growth at 10 µM (SW-620): 26.4%; growth at 10 µM (NCI-H23): 53.8%; growth at 10 µM (MDA-MB-231): 56.2%; growth at 10 µM (A549): 51.6%
CCSc1nc2ccc3c(c2[nH]1)C(=O)c1ccccc1C3=O | 81.7 | 28.5 | 129 | 67.1 | 95.6 | 62.6 | 63.9 | 75.7 | 37.6 | 55.8 | 49.2 | 64.5 | 68.8 | 96.8 | 101 | 17 | 73.4 | 68.3 | 73.3 | 101 | growth at 10 µM (Malme-3M): 63.3%; growth at 10 µM (UACC-62): 47.6%; growth at 10 µM (SNB-19): 87.9%; viability at 1 µM [3]: 109%; growth at 10 µM (NCI-H226): 62.1%; growth at 10 µM (SW-620): 84.5%; growth at 10 µM (NCI-H23): 87.4%; growth at 10 µM (MDA-MB-231): 84.8%; growth at 10 µM (A549): 101%
